Molecules are shown by their SMILES.

For assay [1], the system named is HT-29. The experiment in a line: Induction of apoptosis in human HT-29 cells assessed as necrotic cells at 1 uM after 48 hrs by annexin V/propidium iodide staining based flow cytometric analysis (reference value: 3.66 %). Type of assay: functional.
The subject of assay [2] is HT-29. The experiment in a line: Induction of apoptosis in human HT-29 cells assessed as late apoptotic cells at 1 uM after 48 hrs by annexin V/propidium iodide staining based flow cytometric analysis (reference value: 2.49 %). Type of assay: functional. On the technique in general: In flow cytometry, cells or beads pass a laser one at a time.
In assay [3] the test system is HT-29. The experiment in a line: Induction of apoptosis in human HT-29 cells assessed as early apoptotic cells at 1 uM after 48 hrs by annexin V/propidium iodide staining based flow cytometric analysis (reference value: 1.72 %). Type of assay: functional.
Assay [4] deals with HT-29. The experiment in a line: Antiproliferative activity against human HT-29 cells after 72 hrs by MTT assay. It is filed as functional, cell-based. The following applies: HT-29, 72 h. The essentials:
(§1)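 MTT assay. Cells grown in MEM with 10% FBS. About 4 × 10³ cells per well were plated and left 24 h at 37 °C in 5% CO₂. Compounds were then added for a further 72 h. MTT was added to a final 5 µg/mL for 4 h at 37 °C. Formazan was dissolved in DMSO and read at 492 nm against a 630 nm reference. Each line was tested three times, and IC50 is the average of at least three determinations.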

The nature of assay [5]: Antiproliferative activity against human H460 cells after 72 hrs by MTT assay. Type of assay: functional, cell-based. The note with it: NCI-H460, 72 h. The essentials: as §1
(In general: Formazan colour is commonly taken as a measure of viable cells.)

A further assay has as its system MDA-MB-231. The experiment in a line: Antiproliferative activity against human MDA-MB-231 cells after 72 hrs by MTT assay. It is filed as functional, cell-based. The note with it: MDA-MB-231, 72 h. The essentials: as §1
A short description of assay [6]: Cytotoxicity against human WI38 cells after 72 hrs by MTT assay. It is filed as cell-based. The note with it: WI-38, 72 h. In short, it runs like this:
as §1

Assay [7] deals with Mast/stem cell growth factor receptor Kit (Homo sapiens) (UniProt P10721). The experiment in a line: Inhibition of c-KIT (unknown origin) at 10 uM after 1 hr by mobility shift assay. In short, it runs like this: (§2)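 Mobility shift kinase assay. Compounds were diluted in DMSO and then in kinase buffer, and tested in duplicate wells with enzyme and peptide substrate. Incubation was 1 h at 28 °C before stop buffer was added.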
Mast/stem cell growth factor receptor Kit (Homo sapiens), sequence (P10721 whole entry): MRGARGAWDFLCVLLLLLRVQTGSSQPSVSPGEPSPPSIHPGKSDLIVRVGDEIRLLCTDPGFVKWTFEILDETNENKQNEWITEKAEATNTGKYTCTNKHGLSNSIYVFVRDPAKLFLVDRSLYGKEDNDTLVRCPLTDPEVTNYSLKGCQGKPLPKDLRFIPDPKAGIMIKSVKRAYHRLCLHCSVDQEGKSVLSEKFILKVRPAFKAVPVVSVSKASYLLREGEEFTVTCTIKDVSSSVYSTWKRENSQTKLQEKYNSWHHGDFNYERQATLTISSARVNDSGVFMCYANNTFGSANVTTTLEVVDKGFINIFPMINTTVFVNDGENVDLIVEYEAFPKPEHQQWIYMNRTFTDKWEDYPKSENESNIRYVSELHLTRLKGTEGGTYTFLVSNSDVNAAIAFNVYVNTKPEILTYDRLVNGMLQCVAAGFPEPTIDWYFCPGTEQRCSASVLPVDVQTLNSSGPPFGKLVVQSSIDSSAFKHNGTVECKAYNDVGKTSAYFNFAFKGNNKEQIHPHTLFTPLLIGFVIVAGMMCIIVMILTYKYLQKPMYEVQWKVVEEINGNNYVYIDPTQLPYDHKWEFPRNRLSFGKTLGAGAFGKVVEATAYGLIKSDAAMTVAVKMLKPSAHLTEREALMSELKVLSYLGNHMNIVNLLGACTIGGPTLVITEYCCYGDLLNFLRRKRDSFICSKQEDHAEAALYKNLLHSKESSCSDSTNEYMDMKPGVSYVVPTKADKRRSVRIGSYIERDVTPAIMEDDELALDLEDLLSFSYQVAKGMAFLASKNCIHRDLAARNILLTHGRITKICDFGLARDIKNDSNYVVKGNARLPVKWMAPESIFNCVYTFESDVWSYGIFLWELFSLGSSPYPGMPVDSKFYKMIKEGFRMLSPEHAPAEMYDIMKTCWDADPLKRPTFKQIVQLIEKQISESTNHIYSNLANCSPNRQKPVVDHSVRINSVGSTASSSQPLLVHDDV

In assay [8] the target is Proto-oncogene tyrosine-protein kinase receptor Ret (Homo sapiens) (UniProt P07949). The experiment in a line: Inhibition of RET (unknown origin) at 10 uM after 1 hr by mobility shift assay. In short, it runs like this: as §2
Proto-oncogene tyrosine-protein kinase receptor Ret (Homo sapiens), sequence (P07949 whole entry): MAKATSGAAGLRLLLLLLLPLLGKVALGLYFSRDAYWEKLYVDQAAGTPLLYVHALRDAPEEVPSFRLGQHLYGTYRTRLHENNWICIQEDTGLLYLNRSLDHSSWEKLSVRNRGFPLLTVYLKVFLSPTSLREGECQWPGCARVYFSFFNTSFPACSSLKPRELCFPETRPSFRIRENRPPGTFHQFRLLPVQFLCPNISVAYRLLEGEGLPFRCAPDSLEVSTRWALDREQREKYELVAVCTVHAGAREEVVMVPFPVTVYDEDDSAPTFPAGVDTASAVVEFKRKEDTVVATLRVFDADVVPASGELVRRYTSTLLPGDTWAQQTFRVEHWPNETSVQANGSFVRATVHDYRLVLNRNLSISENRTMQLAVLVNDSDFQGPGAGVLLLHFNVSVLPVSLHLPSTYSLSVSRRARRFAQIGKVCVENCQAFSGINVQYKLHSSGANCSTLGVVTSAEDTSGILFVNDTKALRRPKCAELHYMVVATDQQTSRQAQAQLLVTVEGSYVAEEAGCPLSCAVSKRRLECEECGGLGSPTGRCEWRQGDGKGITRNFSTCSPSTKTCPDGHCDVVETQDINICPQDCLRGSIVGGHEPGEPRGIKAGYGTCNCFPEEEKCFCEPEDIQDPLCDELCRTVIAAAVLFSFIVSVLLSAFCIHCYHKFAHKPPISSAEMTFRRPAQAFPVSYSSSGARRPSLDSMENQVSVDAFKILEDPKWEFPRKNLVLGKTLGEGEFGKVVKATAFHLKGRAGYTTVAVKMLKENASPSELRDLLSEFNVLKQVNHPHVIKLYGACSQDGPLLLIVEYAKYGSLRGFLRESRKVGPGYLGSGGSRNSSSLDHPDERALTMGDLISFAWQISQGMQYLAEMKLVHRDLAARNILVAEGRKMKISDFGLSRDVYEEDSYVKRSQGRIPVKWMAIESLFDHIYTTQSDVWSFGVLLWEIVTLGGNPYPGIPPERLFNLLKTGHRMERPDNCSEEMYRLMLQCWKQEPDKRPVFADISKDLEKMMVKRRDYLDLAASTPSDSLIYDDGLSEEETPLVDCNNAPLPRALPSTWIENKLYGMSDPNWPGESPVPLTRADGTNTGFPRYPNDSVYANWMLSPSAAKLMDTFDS
Assay [9] deals with Receptor-type tyrosine-protein kinase FLT3 (Homo sapiens) (UniProt P36888). The experiment in a line: Inhibition of FLT3 (unknown origin) at 10 uM after 1 hr by mobility shift assay. The essentials:
as §2

Assay [10] concerns HT-29. The experiment in a line: Induction of apoptosis in human HT-29 cells after 48 hrs by annexin V/propidium iodide staining based flow cytometric analysis. It is filed as functional, cell-based.
The test system of assay [11] is HT-29. The experiment in a line: Induction of apoptosis in human HT-29 cells assessed as viable cells at 1 uM after 48 hrs by annexin V/propidium iodide staining based flow cytometric analysis (reference value: 92.1 %). The note with it: HT-29, 48 h, read-out: Activity. Type of assay: functional.
The test system of assay [12] is HT-29. The experiment in a line: Induction of apoptosis in human HT-29 cells assessed as viable cells 2 uM after 48 hrs by annexin V/propidium iodide staining based flow cytometric analysis (reference value: 92.1 %). It is filed as functional.
The test system of assay [13] is HT-29. The experiment in a line: Induction of apoptosis in human HT-29 cells assessed as early apoptotic cells at 2 uM after 48 hrs by annexin V/propidium iodide staining based flow cytometric analysis (reference value: 1.72 %). Type of assay: functional.
Assay [14] concerns HT-29. The experiment in a line: Induction of apoptosis in human HT-29 cells assessed as late apoptotic cells at 2 uM after 48 hrs by annexin V/propidium iodide staining based flow cytometric analysis (reference value: 2.49 %). Type of assay: functional.
Assay [15] has as its system HT-29. The experiment in a line: Induction of apoptosis in human HT-29 cells assessed as necrotic cells at 2 uM after 48 hrs by annexin V/propidium iodide staining based flow cytometric analysis (reference value: 3.66 %). It is filed as functional.
The test system of assay [16] is HT-29. The experiment in a line: Induction of apoptosis in human HT-29 cells assessed as viable cells 5 uM after 48 hrs by annexin V/propidium iodide staining based flow cytometric analysis (reference value: 92.1 %). It is filed as functional.
The test system of assay [17] is HT-29. The experiment in a line: Induction of apoptosis in human HT-29 cells assessed as early apoptotic cells at 5 uM after 48 hrs by annexin V/propidium iodide staining based flow cytometric analysis (reference value: 1.72 %). It is filed as functional.
Assay [18] concerns HT-29. The experiment in a line: Induction of apoptosis in human HT-29 cells assessed as late apoptotic cells at 5 uM after 48 hrs by annexin V/propidium iodide staining based flow cytometric analysis (reference value: 2.49 %). It is filed as functional.
Assay [19] relates to HT-29. The experiment in a line: Induction of apoptosis in human HT-29 cells assessed as necrotic cells at 5 uM after 48 hrs by annexin V/propidium iodide staining based flow cytometric analysis (reference value: 3.66 %). It is filed as functional.
Assay [20] concerns the target Vascular endothelial growth factor receptor 2 (Homo sapiens) (UniProt P35968). The note with it: at 10 µM.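 Also: kinase activity read out by mobility shift assay after 1 h of incubation.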

Vascular endothelial growth factor receptor 2 (Homo sapiens), sequence (P35968 whole entry): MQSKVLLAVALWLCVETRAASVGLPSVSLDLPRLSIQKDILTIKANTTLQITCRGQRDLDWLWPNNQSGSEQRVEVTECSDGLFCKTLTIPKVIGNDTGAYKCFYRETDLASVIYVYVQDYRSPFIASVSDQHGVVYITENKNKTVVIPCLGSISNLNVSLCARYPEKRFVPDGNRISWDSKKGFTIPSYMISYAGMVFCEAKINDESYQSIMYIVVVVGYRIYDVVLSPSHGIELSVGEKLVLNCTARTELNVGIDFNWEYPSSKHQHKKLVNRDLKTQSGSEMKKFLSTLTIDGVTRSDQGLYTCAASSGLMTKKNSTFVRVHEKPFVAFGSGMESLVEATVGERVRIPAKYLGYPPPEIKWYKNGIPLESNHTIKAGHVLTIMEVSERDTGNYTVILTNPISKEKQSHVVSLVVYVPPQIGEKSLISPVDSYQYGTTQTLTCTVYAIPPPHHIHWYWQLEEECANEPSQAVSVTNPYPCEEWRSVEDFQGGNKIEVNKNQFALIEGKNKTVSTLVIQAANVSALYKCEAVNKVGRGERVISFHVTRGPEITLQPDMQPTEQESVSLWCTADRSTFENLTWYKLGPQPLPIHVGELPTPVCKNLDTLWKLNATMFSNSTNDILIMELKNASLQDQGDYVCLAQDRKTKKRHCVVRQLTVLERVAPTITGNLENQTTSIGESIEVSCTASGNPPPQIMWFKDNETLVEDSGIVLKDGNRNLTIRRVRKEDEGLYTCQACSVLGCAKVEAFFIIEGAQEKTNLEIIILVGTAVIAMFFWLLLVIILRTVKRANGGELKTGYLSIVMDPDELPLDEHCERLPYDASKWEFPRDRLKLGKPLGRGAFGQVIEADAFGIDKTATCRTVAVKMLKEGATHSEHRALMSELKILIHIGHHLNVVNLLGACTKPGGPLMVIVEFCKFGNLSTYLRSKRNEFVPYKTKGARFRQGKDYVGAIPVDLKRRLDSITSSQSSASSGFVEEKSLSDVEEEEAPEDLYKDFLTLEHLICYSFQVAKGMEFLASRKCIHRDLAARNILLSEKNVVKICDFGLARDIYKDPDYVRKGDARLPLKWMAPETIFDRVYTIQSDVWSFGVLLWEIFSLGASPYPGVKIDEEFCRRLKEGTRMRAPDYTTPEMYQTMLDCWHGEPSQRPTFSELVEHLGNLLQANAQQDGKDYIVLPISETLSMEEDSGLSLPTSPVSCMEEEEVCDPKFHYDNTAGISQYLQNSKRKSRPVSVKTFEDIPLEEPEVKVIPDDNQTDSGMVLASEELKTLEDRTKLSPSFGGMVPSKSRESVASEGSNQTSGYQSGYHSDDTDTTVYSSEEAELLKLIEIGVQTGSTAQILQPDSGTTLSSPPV
Receptor-type tyrosine-protein kinase FLT3 (Homo sapiens), sequence (P36888 whole entry): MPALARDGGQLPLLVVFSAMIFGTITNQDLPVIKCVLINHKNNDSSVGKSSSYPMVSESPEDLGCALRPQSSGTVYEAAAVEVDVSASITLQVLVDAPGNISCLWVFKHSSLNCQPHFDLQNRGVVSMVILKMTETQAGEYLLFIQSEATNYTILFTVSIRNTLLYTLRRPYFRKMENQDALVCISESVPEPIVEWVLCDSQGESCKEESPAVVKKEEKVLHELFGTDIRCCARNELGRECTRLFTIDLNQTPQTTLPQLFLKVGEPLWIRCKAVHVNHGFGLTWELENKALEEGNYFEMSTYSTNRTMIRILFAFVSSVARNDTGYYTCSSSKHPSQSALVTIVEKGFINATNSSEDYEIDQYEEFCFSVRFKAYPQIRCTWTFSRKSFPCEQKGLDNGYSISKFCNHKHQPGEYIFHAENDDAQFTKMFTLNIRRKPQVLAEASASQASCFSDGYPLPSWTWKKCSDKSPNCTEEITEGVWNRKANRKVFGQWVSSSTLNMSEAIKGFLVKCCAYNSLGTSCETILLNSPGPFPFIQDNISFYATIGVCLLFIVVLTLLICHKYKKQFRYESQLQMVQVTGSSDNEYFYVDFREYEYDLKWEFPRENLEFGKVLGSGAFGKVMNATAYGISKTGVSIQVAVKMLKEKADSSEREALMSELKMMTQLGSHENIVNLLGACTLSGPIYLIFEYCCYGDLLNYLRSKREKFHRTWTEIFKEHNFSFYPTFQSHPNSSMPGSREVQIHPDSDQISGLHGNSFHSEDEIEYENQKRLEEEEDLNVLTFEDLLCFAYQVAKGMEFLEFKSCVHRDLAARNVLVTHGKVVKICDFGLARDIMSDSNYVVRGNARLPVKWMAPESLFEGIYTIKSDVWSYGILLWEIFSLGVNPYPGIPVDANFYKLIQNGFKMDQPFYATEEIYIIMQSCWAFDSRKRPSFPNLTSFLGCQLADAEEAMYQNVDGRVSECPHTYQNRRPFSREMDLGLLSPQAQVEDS

What is called IC50 is the midpoint of a concentration-inhibition curve. By inhibition is commonly meant the share of the control response that was lost under treatment. As to `CCN(CC)CCn1cnnc1-c1cc(Oc2ccc(NC(=O)Nc3ccc(Cl)c(C(F)(F)F)c3)cc2F)ccn1`, the Activity in the assay on HT-29 [1] is 7.44%; with HT-29 [2], 8.34%; in the assay with HT-29 [3] it was 3.92%; in the assay with HT-29 [10] it was “Dose-dependent effect”; with HT-29 [12], 66.4%; in the assay with HT-29 [13], 14.4%. Also, the Activity stood at 13.2% with HT-29 [14]; 6.03% in the assay with HT-29 [15]; 43.3% in the assay with HT-29 [16]; 10.6% with HT-29 [17]; 37.5% in the assay on HT-29 [18]; 8.59% with HT-29 [19]. The concentration for half-maximal inhibition (IC50) in the assay on HT-29 [4] turned out to be 900 nM; in assay [5] it was 850 nM; in the assay on MDA-MB-231, 1540 nM; in [6] it was 6730 nM. Moreover, the inhibition turned out to be 79.9% in [7], 84.4% in [8], 84.9% in [9] and 10% in [20]. Also, the viability at 1 µM with HT-29 [11] worked out at 80.3%.

Source of the values: ChEMBL document CHEMBL3797160, “Discovery of novel diaryl urea derivatives bearing a triazole moiety as potential antitumor agents” (Eur J Med Chem, 2016).
